In ChEMBL document CHEMBL4765367, “Design, synthesis and antimicrobial evaluation of novel glycosylated-fluoroquinolones derivatives” (Eur J Med Chem, 2020):
Converted amounts (≈) assume the structure as drawn. Where a name gives a salt, the structure may show the parent alone. The source made the active and inactive calls. The rule behind the calls is not given here.

Legend:
Escherichia coli [1] = assay: Antimicrobial activity against Escherichia coli ATCC 8739 assessed as inhibition of microbial growth incubated for 24 hrs by microbroth dilution method; format: functional
Procedure, shortened: (§1)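 Bacteria were grown in suitable medium at 37 °C for 24 h and adjusted to 0.5 McFarland. Compound DMSO stocks were two-fold serially diluted in broth, and 10^6 inoculum was added. Plates were incubated at 37 °C for 24 h and read at A625. MIC is the lowest concentration showing no viability. Fluoroquinolone positive controls, DMSO negative, sterility and growth controls were included; triplicate.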

Pseudomonas aeruginosa = assay: Antimicrobial activity against Pseudomonas aeruginosa ATCC 9627 assessed as inhibition of microbial growth incubated for 24 hrs by microbroth dilution method; format: functional; procedure, shortened: as §1
Staphylococcus aureus [2] = assay: Antimicrobial activity against methicillin-resistant Staphylococcus aureus ATCC 33591 assessed as inhibition of microbial growth incubated for 24 hrs by microbroth dilution method; format: functional
Staphylococcus aureus [3] = assay: Antimicrobial activity against methicillin-sensitive Staphylococcus aureus ATCC 9253 assessed as inhibition of microbial growth incubated for 24 hrs by microbroth dilution method; format: functional; procedure, shortened: as §1
Escherichia coli [4] = assay: Antimicrobial activity against fluoroquinolone-resistant Escherichia coli assessed as inhibition of microbial growth incubated for 24 hrs by microbroth dilution method; format: functional
Aspergillus flavus = assay: Antifungal activity against Aspergillus flavus ATCC 9643 assessed as reduction in fungal growth incubated for 48 hrs by broth microdilution method; format: functional
Procedure, shortened: (§2)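 Conidia were harvested from cultures grown on malt extract agar at 30 °C for 7 d and counted by hemocytometer (mean of three counts). Stock suspensions were diluted 1:50 in malt extract broth. Compounds were made as 4.0 mg/mL DMSO stocks and two-fold serially diluted in broth. Plates were incubated at 30 °C for 48 h and read at A405. MIC is the lowest concentration with no viability. Fluconazole was the positive control, DMSO the vehicle; triplicate.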

Escherichia coli [5] = assay: Antimicrobial activity against Escherichia coli NCTC 11954 producing penicillinase assessed as inhibition of microbial growth incubated for 24 hrs by microbroth dilution method; format: functional; procedure, shortened: as §1
Listeria monocytogenes = assay: Antimicrobial activity against Listeria monocytogenes ATCC 19115 assessed as inhibition of microbial growth incubated for 24 hrs by microbroth dilution method; format: functional; procedure, shortened: as §1
Escherichia coli [6] = assay: Antimicrobial activity against Escherichia coli O157:H7 assessed as inhibition of microbial growth incubated for 24 hrs by microbroth dilution method; format: functional
Candida albicans = assay: Antifungal activity against Candida albicans ATCC 10231 assessed as reduction in fungal growth incubated for 48 hrs by broth microdilution method; format: functional
Salmonella enterica = assay: Antimicrobial activity against Salmonella enterica ATCC 13312 assessed as inhibition of microbial growth incubated for 24 hrs by microbroth dilution method; format: functional; procedure, shortened: as §1
Stachybotrys chartarum [7] = assay: Antifungal activity against Stachybotrys chartarum IBT 7711 assessed as reduction in fungal growth incubated for 48 hrs by broth microdilution method; format: functional; procedure, shortened: as §2
Fusarium solani = assay: Antifungal activity against Fusarium solani ATCC 36031 assessed as reduction in fungal growth incubated for 48 hrs by broth microdilution method; format: functional; procedure, shortened: as §2
L6 = assay: Cytotoxicity against rat L6 cells assessed as inhibition of cell viability incubated for 24 hrs by MTT assay; format: cell-based; details: L6, 24 h
Procedure, shortened: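 L6 rat myoblasts were grown in glucose-DMEM with 10% FBS, 1 mM L-glutamine, penicillin and streptomycin at 37 °C in 5% CO2. They were seeded at 2 × 10^4 cells/well and allowed to attach for 24 h. Cells were exposed to graded concentrations for 24 h, with 0.1% DMSO as vehicle. MTT (0.5 mg/mL) was added for 4 h, formazan was dissolved in DMSO, and A570 was read. Viability is given relative to vehicle. IC50 came from dose-effect curves; triplicate.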

Penicillium chrysogenum = assay: Antifungal activity against Penicillium chrysogenum ATCC 10106 assessed as reduction in fungal growth incubated for 48 hrs by broth microdilution method; format: functional; procedure, shortened: as §2
Stachybotrys chartarum [8] = assay: Potency index, ratio of fluconazole MIC to test compound MIC for Stachybotrys chartarum IBT 7711 measured after 48 hrs by broth microdilution method; format: functional
Escherichia coli [9] = assay: Potency index, ratio of norfloxacin MIC to test compound MIC for fluoroquinolone-resistant Escherichia coli measured after 24 hrs by microbroth dilution method; format: functional
Escherichia coli [10] = assay: Potency index, ratio of ciprofloxacin HCl MIC to test compound MIC for fluoroquinolone-resistant Escherichia coli measured after 24 hrs by microbroth dilution method; format: functional

Structure (SMILES)	MIC (Escherichia coli [1])	MIC (Pseudomonas aeruginosa)	MIC (Staphylococcus aureus [2])	MIC (Staphylococcus aureus [3])	MIC (Escherichia coli [4]) [µM]	MIC (Aspergillus flavus)	MIC (Escherichia coli [5])	MIC (Listeria monocytogenes)	MIC (Escherichia coli [6]) [µM]	MIC (Candida albicans)	MIC (Salmonella enterica)	MIC (Stachybotrys chartarum [7]) [µM]	MIC (Fusarium solani) [µM]	IC50 (L6) [µM]	MIC (Penicillium chrysogenum) [µM]	Ratio (Stachybotrys chartarum [8])	Ratio (Escherichia coli [9])	Ratio (Escherichia coli [10])
COc1c(N2C[C@@H]3CCCN(C(C)=O)[C@@H]3C2)c(F)cc2c(=O)c(C(=O)N[C@H]3C(O)O[C@H](CO)[C@@H](O)[C@@H]3O)cn(C3CC3)c12 (stereo not given in full)	207 µM	51.8 µM	207 µM	inactive	310	207 µM (≈ 125 µg/mL)	207 µM	103 µM	828	207 µM (≈ 125 µg/mL)	inactive	1.7 (≈ 1.03 µg/mL)	207 (≈ 125 µg/mL)	5.08	1.7 (≈ 1.03 µg/mL)	100	–	–
CC(=O)N1CCN(c2cc3c(cc2F)c(=O)c(C(=O)N[C@H]2C(O)O[C@H](CO)[C@@H](O)[C@@H]2O)cn3C2CC2)CC1 (stereo not given in full)	inactive	inactive	inactive	inactive	702	234 µM (≈ 125 µg/mL)	inactive	inactive	234	inactive	inactive	468 (≈ 250 µg/mL)	468 (≈ 250 µg/mL)	4.03	234 (≈ 125 µg/mL)	–	–	–
CCn1cc(C(=O)N[C@H]2C(O)O[C@H](CO)[C@@H](O)[C@@H]2O)c(=O)c2cc(F)c(N3CCN(C(C)=O)CC3)cc21 (stereo not given in full)	inactive	inactive	478 µM	inactive	89.8	478 µM (≈ 250 µg/mL)	239 µM	inactive	59.9	59.9 µM (≈ 31.3 µg/mL)	14.9 µM	120 (≈ 62.5 µg/mL)	239 (≈ 125 µg/mL)	3.72	120 (≈ 62.5 µg/mL)	–	3	–
CC(=O)OC[C@H]1OC(OC(C)=O)[C@H](NC(=O)c2cn(C3CC3)c3cc(N4CCN(C(C)=O)CC4)c(F)cc3c2=O)[C@@H](OC(C)=O)[C@@H]1OC(C)=O (stereo not given in full)	inactive	11.1 µM	inactive	inactive	267	712 µM (≈ 500 µg/mL)	inactive	inactive	178	inactive	11.1 µM	356 (≈ 250 µg/mL)	356 (≈ 250 µg/mL)	3.62	< 5.6	–	–	2
COc1c(N2C[C@@H]3CCCN(C(C)=O)[C@@H]3C2)c(F)cc2c(=O)c(C(=O)N[C@H]3C(OC(C)=O)O[C@H](COC(C)=O)[C@@H](OC(C)=O)[C@@H]3OC(C)=O)cn(C3CC3)c12 (stereo not given in full)	162 µM	324 µM	162 µM	inactive	485	162 µM (≈ 125 µg/mL)	inactive	< 5 µM	162	80.9 µM (≈ 62.5 µg/mL)	inactive	324 (≈ 250 µg/mL)	324 (≈ 250 µg/mL)	5.53	162 (≈ 125 µg/mL)	–	–	–
COc1c(N2C[C@@H]3CCCN[C@@H]3C2)c(F)cc2c(=O)c(C(=O)O)cn(C3CC3)c12 [MOXIFLOXACIN]	< 0.5 µM	71.5 µM	< 0.5 µM	< 0.5 µM	3.4	286 µM (≈ 115 µg/mL)	< 0.5 µM	< 0.5 µM	< 0.5	1.1 µM (≈ 0.442 µg/mL)	< 4.3 µM	2.3 (≈ 0.923 µg/mL)	286 (≈ 115 µg/mL)	5.78	1.1 (≈ 0.442 µg/mL)	–	–	–
OC(Cn1cncn1)(Cn1cncn1)c1ccc(F)cc1F [FLUCONAZOLE]	–	–	–	–	–	51 µM (≈ 15.6 µg/mL)	–	–	–	408 µM (≈ 125 µg/mL)	–	102 (≈ 31.3 µg/mL)	102 (≈ 31.3 µg/mL)	–	204 (≈ 62.5 µg/mL)	–	–	–
CCn1cc(C(=O)O)c(=O)c2cc(F)c(N3CCNCC3)cc21 [NORFLOXACIN]	48.9 µM	98 µM	24.4 µM	24.4 µM	294	783 µM (≈ 250 µg/mL)	24.4 µM	< 5.9 µM	< 5.9	< 5.9 µM	< 5.9 µM	196 (≈ 62.5 µg/mL)	391 (≈ 125 µg/mL)	3.43	196 (≈ 62.5 µg/mL)	–	–	–
O=C(O)c1cn(C2CC2)c2cc(N3CCNCC3)c(F)cc2c1=O [CIPROFLOXACIN HYDROCHLORIDE]	–	< 5.2 µM	< 5.2 µM	< 5.2 µM	–	inactive	–	0.5 µM	–	0.3 µM	< 5.2 µM	85	< 10.6	–	< 10.6	–	–	–
CCn1cc(C(=O)N[C@H]2C(OC(C)=O)O[C@H](COC(C)=O)[C@@H](OC(C)=O)[C@@H]2OC(C)=O)c(=O)c2cc(F)c(N3CCN(C(C)=O)CC3)cc21 (stereo not given in full)	inactive	inactive	362 µM	inactive	136	362 µM (≈ 250 µg/mL)	181 µM	inactive	45.3	5.6 µM (≈ 3.87 µg/mL)	11.3 µM	45.3 (≈ 31.3 µg/mL)	181 (≈ 125 µg/mL)	5.32	45.3 (≈ 31.3 µg/mL)	2	2	–
